Series [1] concerns Reovirus sp. The experiment in a line: Antiviral activity against Reovirus type-1 infected in BHK21 cells assessed as inhibition of virus-induced cytopathogenicity after 3 to 4 days by MTT assay. Format: functional, organism-based. Particulars: BHK-21.
For series [2], the system named is Bovine viral diarrhea virus 1. The experiment in a line: Antiviral activity against Bovine viral diarrhea virus infected in MDBK cells assessed as inhibition of virus-induced cytopathogenicity after 3 to 4 days by MTT assay. To be noted: Bovine viral diarrhea virus isolates and strains. Format: functional, organism-based.
Series [3] concerns Yellow fever virus. The experiment in a line: Antiviral activity against Yellow fever virus infected in BHK21 cells assessed as inhibition of virus-induced cytopathogenicity after 3 to 4 days by MTT assay. Type of series: functional, organism-based. Particulars: BHK-21. (Cytopathic effects are the visible damage that an infection or toxin causes in cultured cells.)
In series [4] the test system is Coxsackievirus B5. As to the kind of experiment: Antiviral activity against Coxsackievirus B5 infected in african green monkey Vero 76 cells assessed as reduction in plaque number after 3 days by plaque reduction assay. Format: functional, organism-based. To be noted: Enterovirus B, 72 h.
Series [5] is described as follows: Cytotoxicity against mock-infected human MT4 cells after 96 hrs by MTT assay. Type of series: cell-based. An outline of the steps:
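Exponentially growing MT-4 cells were seeded at 1 × 10^5 cells/mL in RPMI-1640 with 10% FBS and held at 37 °C, 5% CO2 with serial compound dilutions. Viability was read by MTT after 96 h. CC50 from linear regression against untreated controls.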

Series [6] has as its system Human alphaherpesvirus 1. The experiment in a line: Antiviral activity against HSV1 infected in african green monkey Vero 76 cells assessed as reduction in plaque number after 3 days by plaque reduction assay. Type of series: functional, organism-based. To be noted: Human alphaherpesvirus 1, Vero, 72 h. (In general: Plaques are areas of infected cells; plaque reduction assays count them against a control.)

The test system of series [7] is Vaccinia virus. As to the kind of experiment: Antiviral activity against Vaccinia Virus infected in african green monkey Vero 76 cells assessed as reduction in plaque number after 3 days by plaque reduction assay. Format: functional, organism-based. Particulars: Orthopoxvirus vaccinia, 72 h.
The nature of series [8]: Cytotoxicity against mock-infected african green monkey Vero 76 cells after 48 to 96 hrs by MTT assay. Format: cell-based. To be noted: chlorocebus sabaeus, mock-infected Vero 76 cells. For orientation: Formazan colour is commonly taken as a measure of viable cells.
Series [9] can be described thus: Cytotoxicity against mock-infected BHK21 cells after 48 to 96 hrs by MTT assay. Format: functional. Particulars: Mesocricetus auratus, BHK-21. An outline of the steps:
(§1)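 Mock-infected MDBK (6 × 10^5 cells/mL; MEM-E, 10% horse serum, 1 mM pyruvate) or BHK (1 × 10^6 cells/mL; MEM-E, 10% FBS) cells were incubated at 37 °C, 5% CO2 with serial dilutions from 100 µM, 1:5. Viability by MTT after 48–96 h. CC50 from linear regression against untreated controls.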

The subject of series [10] is Poliovirus 1. The experiment in a line: Antiviral activity against Poliovirus type 1 Sabin strain infected in african green monkey Vero 76 cells assessed as reduction in plaque number after 2 days by plaque reduction assay. Type of series: functional, organism-based. Particulars: Enterovirus C, 48 h.
Series [11] has as its system Respiratory syncytial virus. The experiment in a line: Antiviral activity against Respiratory syncytial virus infected in african green monkey Vero 76 cells assessed as reduction in plaque number after 5 days by plaque reduction assay. Format: functional, organism-based. Particulars: human respiratory syncytial virus, 120 h.
Series [12] is described as follows: Cytotoxicity against mock-infected MDBK cells after 48 to 96 hrs by MTT assay. Type of series: cell-based, Bos taurus. Particulars: cattle. An outline of the steps:
as §1

In series [13] the test system is Human immunodeficiency virus 1. As to the kind of experiment: Antiviral activity against HIV1 infected in human MT4 cells assessed as inhibition of virus-induced cytopathogenicity after 4 days by MTT assay. Format: functional, organism-based. Particulars: Human immunodeficiency virus 1, MT4, 96 h. An outline of the steps:
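MT-4 cells (1 × 10^4/well in RPMI) were infected acutely with HIV-1 IIIB, 100 CCID50 (m.o.i. 0.01), with serial dilutions from 100 µM, 1:5. After 4 days at 37 °C, protection from virus-induced cytopathogenicity was read by MTT. EC50 came from linear regression against untreated controls.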

The test system of series [14] is Vesicular stomatitis virus. The experiment in a line: Antiviral activity against Vesicular stomatitis virus infected in african green monkey Vero 76 cells assessed as reduction in plaque number after 2 days by plaque reduction assay. Type of series: functional, organism-based. To be noted: 48 h.

Some results are limits rather than exact numbers.

`c1ccc2[nH]c(C[C@H]3CCCN4CCCC[C@H]34)nc2c1`: the concentration for a half-maximal effect (EC50) in series [1], in series [2], in series [3], in series [4], in [6] and in series [7] was greater than 100 µM in each case. Further, the EC50 in [10], in series [11], in series [13] and in series [14] was greater than 100 µM in each case. The half-maximal cytotoxic concentration (CC50) – broadly, the concentration at which the toxic effect on the cells reaches its halfway point – at 96 h in [5] was greater than 100 µM. In addition, the cytotoxic concentration (CC50) in [8], in series [9] and in series [12] was greater than 100 µM in each case.
For the compound `Fc1cccc(F)c1-c1nc2cc(C(F)(F)F)ccc2n1C[C@@H]1CCCN2CCCC[C@H]12`, the EC50 in series [1], in series [2], in series [3], in series [4], in series [6] and in series [7] was greater than 100 µM throughout. In addition, the EC50 (as a rule, the concentration needed to bring the measured effect to its halfway point) in series [10] is 60 µM; in series [11] it was greater than 100 µM; in series [13] it was greater than 100 µM; in series [14], greater than 100 µM. The compound further gave a CC50 at 96 h in series [5] of 57 µM. Also, the CC50 is no less than 100 µM in series [8], 18 µM in series [9] and 36 µM in series [12].
As for `CCc1nc2ccccc2[nH]1`, the EC50 in [1], in [2], in series [3], in series [4], in [6] and in [7] was greater than 100 µM in each case. For the same compound, the 50% effective concentration (EC50) in series [10], in series [11], in series [13] and in series [14] was greater than 100 µM in each case. In series [5], the CC50 at 96 h is greater than 100 µM. For the same compound, the 50% cytotoxic concentration (CC50) in [8], in [9] and in [12] was greater than 100 µM in each case.
`c1ccc2[nH]c(CCCC3NCC4CC3CN3CCCCC43)nc2c1` (configuration not stated): the EC50 in series [1] is greater than 100 µM; in [2], 94 µM; in series [3] it was 87 µM; in series [4], greater than 100 µM; in [6], greater than 100 µM; in series [7] it was greater than 100 µM. In addition, the EC50 in [10], in series [11], in [13] and in series [14] was greater than 100 µM in each case. The CC50 at 96 h in series [5] is greater than 100 µM. Moreover, the CC50 in series [8], in [9] and in series [12] was greater than 100 µM in each case.
As for `Clc1ccc2[nH]c(C[C@@H]3CCCN4CCCC[C@H]34)nc2c1`, the concentration giving a half-maximal response (EC50) is greater than 100 µM in [1]; 17 µM in series [2]; greater than 100 µM in series [3]; greater than 100 µM in [4]; greater than 100 µM in [6]; greater than 100 µM in [7]. Also, the EC50 in series [10], in series [11], in series [13] and in series [14] was greater than 100 µM each time. The midpoint of cytotoxicity in [5], the CC50 at 96 h, lay at 53 µM. The CC50 in series [8] was greater than 100 µM; in series [9] it was 52 µM; in series [12], 77 µM.
As to `COc1ccc(Cc2nc3cc(C(F)(F)F)ccc3n2C[C@H]2CCCN3CCCC[C@H]23)cc1`, the EC50 in series [1], in series [2], in series [3], in series [4], in [6] and in series [7] was greater than 100 µM throughout. For the same compound, the EC50 in [10], in series [11], in series [13] and in [14] was greater than 100 µM in each case. Moreover, the CC50 at 96 h in series [5] was no less than 100 µM. Besides, the 50% cytotoxic concentration (CC50) in series [8], in series [9] and in series [12] was greater than 100 µM each time.
As for `CCOCc1nc2ccccc2[nH]1`, the concentration giving a half-maximal response (EC50) in series [1], in [2], in [3], in [4], in [6] and in series [7] was greater than 100 µM in each case. Also, the half-maximal effective concentration (EC50) in series [10], in series [11], in [13] and in series [14] was greater than 100 µM throughout. In addition, in series [5], the CC50 at 96 h is greater than 100 µM. Also, the cytotoxic concentration (CC50) in [8], in [9] and in [12] was greater than 100 µM each time.
On to `COc1ccc(-c2nc3cc(Cl)ccc3n2[C@H]2CCCN3CCCC[C@H]23)cc1`, for which the EC50 in series [1] is greater than 100 µM; in series [2], 36 µM; in [3], greater than 100 µM; in series [4], greater than 100 µM; in [6], greater than 100 µM; in [7], greater than 100 µM. Further, the EC50 in [10], in [11], in [13] and in series [14] was greater than 100 µM in each case. The same compound displayed a half-maximal cytotoxic concentration (CC50) at 96 h in series [5] greater than 100 µM. The 50% cytotoxic concentration (CC50) in series [8], in series [9] and in series [12] was greater than 100 µM throughout.
`Clc1cc2nc(Cc3ccc(Br)cc3)[nH]c2cc1Cl`: the concentration for a half-maximal effect (EC50) in series [1], in series [2], in [3], in [4], in [6] and in series [7] was greater than 100 µM each time. Further, the concentration giving a half-maximal response (EC50) in series [10], in [11], in [13] and in [14] was greater than 100 µM throughout. Moreover, the cytotoxic concentration (CC50) at 96 h in [5] is 68 µM. Also, the CC50 is 73 µM in series [8], 10 µM in series [9] and 10 µM in [12].
As to `FC(F)(F)c1ccc2c(c1)nc(Cc1ccc(Cl)c(Cl)c1)n2C[C@H]1CCCN2CCCC[C@H]12`, the half-maximal effective concentration (EC50) in series [1], in series [2], in series [3], in series [4], in [6] and in series [7] was greater than 100 µM throughout. Further, the EC50 in [10], in series [11], in [13] and in [14] was greater than 100 µM throughout. Moreover, in series [5], the CC50 at 96 h came to 4 µM. Moreover, the CC50 in series [8] is greater than 100 µM; in [9], 34 µM; in series [12], greater than 100 µM.
On to `CC(=O)Nc1ccc(Cc2nc3cc(C(F)(F)F)ccc3[nH]2)cc1`, for which the 50% effective concentration (EC50) in series [1], in series [2], in series [3], in series [4], in series [6] and in [7] was greater than 100 µM in each case. Further, the 50% effective concentration (EC50) in series [10], in series [11], in series [13] and in series [14] was greater than 100 µM throughout. Also, the CC50 at 96 h in series [5] is greater than 100 µM. The half-maximal cytotoxic concentration (CC50) in series [8], in series [9] and in [12] was greater than 100 µM throughout.
Consider `Clc1ccc(Cc2nc3cc(Cl)c(Cl)cc3[nH]2)cc1Cl`, for which the EC50 in series [1], in [2], in [3], in series [4], in series [6] and in series [7] was greater than 100 µM in each case. Also, the EC50 in series [10], in [11], in [13] and in [14] was greater than 100 µM throughout. In addition, the cytotoxic concentration (CC50) at 96 h in series [5] was greater than 100 µM. Moreover, the CC50 in [8] was 70 µM; in series [9], greater than 100 µM; in [12], greater than 100 µM.
For `COc1ccc(Cc2nc3cc(C(F)(F)F)ccc3n2C[C@@H]2CCCN3CCCC[C@H]23)cc1`, the half-maximal effective concentration (EC50) in series [1], in series [2], in series [3], in [4], in [6] and in [7] was greater than 100 µM each time. The EC50 in series [10], in series [11], in series [13] and in series [14] was greater than 100 µM each time. Besides, in [5], the CC50 at 96 h was determined as 77 µM. The 50% cytotoxic concentration (CC50) in series [8] was 89 µM; in series [9], greater than 100 µM; in series [12], greater than 100 µM.

Source of the values: ChEMBL document CHEMBL3351523 (Bioorg Med Chem, 2014).
